Assay results published in BindingDB's records for doi:10.1016/j.bmc.2014.09.025 (Johns Hopkins University, 2014).

Target: T1, Mas-related G-protein coupled receptor member X1 (Mus musculus, UniProt Q8CIP3)
T1 sequence (Q8CIP3 whole entry): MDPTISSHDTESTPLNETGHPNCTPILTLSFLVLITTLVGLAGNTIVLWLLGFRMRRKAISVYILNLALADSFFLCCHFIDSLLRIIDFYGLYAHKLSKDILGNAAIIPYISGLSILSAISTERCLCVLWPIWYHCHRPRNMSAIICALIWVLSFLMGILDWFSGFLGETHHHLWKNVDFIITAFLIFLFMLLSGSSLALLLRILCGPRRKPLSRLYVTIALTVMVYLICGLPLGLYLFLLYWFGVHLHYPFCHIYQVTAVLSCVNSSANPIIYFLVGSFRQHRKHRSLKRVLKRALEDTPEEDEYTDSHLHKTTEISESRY
Assay: Agonist activity at mouse MrgC11 transfected in HEK293 cells by FLIPR assay
How it was run: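 Rodent Mrg receptors were transiently transfected into HEK293 or KNRK cells, which were plated at 25,000 cells/well and imaged 2 days later. Cells were loaded with 2 μM Fluo 4AM and 1% Trypan Red in HBSS for 50 min at 37°C, then held 10 min at room temperature.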

EC50: 31.6 µM
Structure (SMILES): N=C(N)Nc1cccc(C(N)C(=O)N[C@@H](Cc2ccccc2)C(N)=O)c1 (stereo partly specified)
